# Assay outcomes deposited in PubChem BioAssay by The Scripps Research Institute Molecular Screening Center.
# CHRM4 antagonist: CHRM4 antagonism in calcium assay. inhibition, % at 3 µM. P08173. AID 624125. CHO-hM4 cells, ACh EC80, Fluo-8 calcium fluorescence. 360,000 compounds, 0.73% hits;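 active means inhibition above its plate's cutoff, the mean inhibition of sample wells plus 3 SD, cut at about 27% in these data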;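 further: 0% = acetylcholine EC80 with DMSO and 100% = DMSO without agonist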
# CHRM4 PAM: positive allosteric modulators of human muscarinic M4 receptor | P08173 | CHO-K1 hM4/Gqi5, Fluo-8 calcium fluorescence, ACh EC20; 0% = ACh EC20, 100% = maximal ACh | activation, % at 3 µM | 360,000 compounds, 0.4% hits | AID 624126;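 active means activation above its plate's cutoff, the mean activation of sample wells plus 3 SD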
# V1R ag counter: counter-screen for oxytocin receptor agonists: human V1a receptor agonists; P37288; CHO-V1R cells, Fluo-8 calcium fluorescence, agonist mode; 0% DMSO, 100% 3 nM vasopressin; activation, % at 3 µM; 320,000 compounds, 0.25% hits; AID 2797;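 active means activation above the mean activation of all tested compounds plus 3 SD, per screening run, cut at about 20% in these data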;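 further: signal is peak over basal fluorescence ratio across a 100 second FLIPR read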
# Target sequence (P37288 whole entry, looked up): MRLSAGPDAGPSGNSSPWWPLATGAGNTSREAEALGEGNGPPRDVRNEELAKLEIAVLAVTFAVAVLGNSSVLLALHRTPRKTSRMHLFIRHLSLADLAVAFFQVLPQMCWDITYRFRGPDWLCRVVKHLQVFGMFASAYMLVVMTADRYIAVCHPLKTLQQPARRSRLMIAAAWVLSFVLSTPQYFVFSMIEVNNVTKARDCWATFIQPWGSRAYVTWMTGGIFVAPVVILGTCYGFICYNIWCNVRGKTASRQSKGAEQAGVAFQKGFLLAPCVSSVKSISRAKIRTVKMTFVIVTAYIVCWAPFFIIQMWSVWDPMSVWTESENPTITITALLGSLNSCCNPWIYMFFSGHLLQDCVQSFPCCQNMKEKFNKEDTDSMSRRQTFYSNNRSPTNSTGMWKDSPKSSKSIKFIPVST
# CHRM4 agonist: CHRM4 agonism in calcium assay; AID 624127; activation, % at 3 µM; CHO-K1 hM4/Gqi5, Fluo-8 calcium fluorescence; vehicle 0%, full acetylcholine response 100%; 360,000 compounds, 0.14% hits; P08173;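 active means activation above the run mean over all test wells plus 3 SD, cut at about 32% in these data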;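 further: peak over basal fluorescence ratio per well then scaled between controls; 0% = DMSO wells and 100% = acetylcholine at EC100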
# OXTR potentiator: potentiators of human oxytocin receptor. P30559. CHO-OTR cells, Fluo-8 calcium fluorescence, potentiator mode; 0% = oxytocin EC15, 100% = EC100. activation, % at 3 µM. 320,000 compounds, 0.061% hits. AID 2445;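 active means activation above that plate's cutoff, the mean activation of tested compounds plus 3 SD, cut at about 6.6% in these data, passing the limit was not always enough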;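 further: 100% uses oxytocin at 75 nM as the full agonist control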
#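 Assay system: CHO cell line stably expressing human OTR. Reagent: EC15 oxytocin agonist. Dosing: single dose, 3.0 µM nominal final compound concentration. Timing: compound 6 min at room temperature before oxytocin, 100 s read. Signal: kinetic Fluo-8 calcium fluorescence. Controls: oxytocin EC15 low and EC100 high.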
# OXTR agonist: activates the human oxytocin receptor; AID 2435; 320,000 compounds, 0.32% hits; activation, % at 3 µM; CHO-OTR cells, Fluo-8 calcium fluorescence; normalized: DMSO 0%, oxytocin 100%; P30559;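 active means activation above the mean of all tested compounds plus 3 SD, cutoff set per screening run, cut at about 20% in these data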;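 further: peak over basal fluorescence ratio from a 100 s FLIPR kinetic read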
# OXTR agonist cf: human OXTR agonism, confirmation; shares compounds with OXTR agonist; CHO-OTR cells, Fluo-8 calcium fluorescence, agonist; activation, % at 3 µM; 390 compounds, 20% hits; AID 434963;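 active means mean activation above about 20% derived from the earlier single-dose screen, limit read from the data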;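 further: peak over minimum fluorescence ratio per well during a 100 second FLIPR read; 0% = DMSO alone and 100% = oxytocin high control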
# V1aR counter 3x: counter-screen for oxytocin receptor agonists: V1a receptor agonists. 390 compounds, 10% hits. CHO-V1R cells, Fluo-8 calcium fluorescence, agonist. activation, % at 3 µM. shares compounds with OXTR agonist;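 active means mean activation over triplicate exceeds the hit threshold set in the earlier primary screen, cut at about 20% in these data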;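 further: peak over basal fluorescence ratio within a 100 second read; 0% = DMSO alone and 100% = 3 nM vasopressin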
# OXTR pot confirm: human OXTR potentiation, confirmation; AID 434985; CHO-OTR cells, Fluo-8 calcium fluorescence; scaled from low-dose to maximal oxytocin; activation, % at 3 µM; shares compounds with OXTR potentiator; 180 tested, under 10 active;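 active means mean percent activation over triplicates above a cutoff set from solvent-only control plates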;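 further: compounds tested in the presence of an EC15 dose of oxytocin; 0% = EC15 oxytocin with DMSO and 100% = EC100 oxytocin with DMSO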
# V1aR agonist cf: confirmation of human vasopressin V1a receptor agonists; shares compounds with V1R ag counter; CHO-V1R cells, Fluo-8 calcium fluorescence, agonist; activation, % at 3 µM; 180 compounds, 20% hits; AID 434964;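 active means average activation exceeds primary screen hit cutoff, cut at about 21% in these data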;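 further: peak over basal fluorescence ratio during a 100 s FLIPR read; 0% = DMSO only wells and 100% = 3 nM vasopressin wells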
# OXTR ag counter: OXTR agonism, counter-screen for V1R agonists; 180 compounds, 10% hits; shares compounds with V1R ag counter; CHO-OTR cells, Fluo-8 calcium fluorescence, agonist; activation, % at 3 µM; AID 434969;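 active means mean activation over three repeats above the cutoff from the earlier oxytocin receptor agonist screen, cut at about 20% in these data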;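 further: peak over minimum fluorescence ratio within a 100 second FLIPR read; 0% = DMSO only wells and 100% = oxytocin high control wells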
# Starred values were filed as active, the others as inactive; . = not tested or not shown. This is a sample that favours compounds with a hit; in the whole collection about 1.5% have one here.
SMILES,CHRM4 antagonist,CHRM4 PAM,V1R ag counter,CHRM4 agonist,OXTR potentiator,OXTR agonist,others
COC(=O)C1=C(c2ccc(S(C)(=O)=O)cc2)C[C@@H]2CC[C@H]1N2C(=O)NCCNC(C)=O,-8.3,4.4,0.4,0.4,-6.1,0.4,
Cc1[nH]c2ccc(OC(F)(F)F)cc2c1CCNCc1cccc([N+](=O)[O-])c1,16.1,-10.5,10.3,24.4,-7.1,19.7*,OXTR agonist cf=12.7;V1aR counter 3x=7.8
CCOC(=O)[C@]12Cc3ccccc3[C@H]1N(CCC(=O)OC)C(=O)c1ccccc12,-9.1,4.5,.,0.4,.,.,
COc1cccc(NC(=O)[C@@H](NC(=O)N2C[C@H]3C[C@@H](C2)c2cccc(=O)n2C3)C(C)C)c1,-9.4,6.5,0.0,0.6,11.2*,2.6,OXTR pot confirm=-0.6
Cc1ccc(C(C)C)c(OCC#CCN2CCCC2)c1,31.8*,-25.9,-0.8,-0.2,2.5,-0.3,
CCOc1cc2c(cc1OCC)-n1cccc1C(c1cc(C)c(OC)cc1C)NC2 (stereo unspecified),-10.9,-5.3,29.1*,3.4,-5.2,2.4,V1aR agonist cf=0.1;OXTR ag counter=0.4
CCOC(=O)[C@]12Cc3cc(OC)ccc3[C@H]1N(C1CCCCC1)C(=O)c1cc(OC)ccc12,0.0,-0.1,.,-1.7,.,.,
COc1ccc(CC(C)NCCC(c2ccccc2)c2ccccc2)cc1 (stereo unspecified),15.5,-14.0,11.8,20.5,-18.3,21.0*,OXTR agonist cf=9.0;V1aR counter 3x=3.8
COc1cc2c(cc1OC)C13CCN4CC5CCOC6CC(=O)N2C1C6C5CC43 (stereo unspecified),-6.7,-1.2,.,0.0,.,.,
COC(=O)C1=C(c2cccc(OC)c2OC)C[C@@H]2CC[C@H]1N2C(=O)NCc1ccco1,-6.3,2.2,0.3,0.6,0.8,-0.1,
N#CC(CCN1CCOCC1)(c1ccccc1)c1ccccc1,13.6,-7.2,0.3,0.7,-6.7,-0.5,
COC1C(C)OC(OC2CC(C)(O)Cc3cc4c(c(O)c32)C(=O)c2c(O)cc3c(c2C4=O)OC2OC3(C)C(O)C(N(C)C)C2O)C(OC)C1(C)OC (stereo unspecified),-7.6,6.5,.,14.5,.,.,
OC(c1ccccc1)(c1ccccc1)C1CN2CCC1CC2 (stereo unspecified),75.0*,-21.1,0.1,1.2,-16.4,0.0,
Cc1ccc2c(c1)C1CN(C)CCC1N2C(=O)Nc1cccc(Cl)c1 (stereo unspecified),5.7,-3.0,20.1,28.9,-12.4,30.2*,OXTR agonist cf=7.7;V1aR counter 3x=5.5
CN1CCN(c2ccc([N+](=O)[O-])c(SCCO)c2)CC1,-16.7,1.3,0.1,0.8,11.9*,3.7,OXTR pot confirm=-7.8
COC(=O)C1=C(c2cc3ccccc3s2)C[C@@H]2CC[C@H]1N2C(=O)NCCNC(C)=O,18.9,-5.7,-0.4,-0.6,-3.0,-0.3,
